Assay outcomes: PubChem, SRMLSC
Shown is part of a subset that was picked to be rich in hits.
BB579 growth dn = chemicals that inhibit yeast BB579 growth in restrictive medium (lifespan-shortening candidates). S. cerevisiae BB579 growth, OD615, 48 h. inhibition, % at 10 µM. actives 0.51% (n = 140,000). AID 804;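 active = inhibition above a set limit, 3 SD over the mean compound inhibition, cut at about 44% in these data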
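Detection: OD615 turbidity measurement; Material: Saccharomyces cerevisiae DeaD strain BB579, replicative lifespan model yeast; Timing: 48 h exposure, 30 °C; Doses: single 10 µM dose; Medium: CSMM-D restrictive synthetic medium containing dextrose (glucose); Controls: amphotericin B at 10 µg/mL as positive control.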
Yeast lifespan up = extends the lifespan of yeast; inhibition of the nicotinamide effect, % at 10 µM; AID 775; S. cerevisiae growth with nicotinamide, OD615; deaD strain in restrictive glucose medium; actives 0.68% (n = 130,000);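 active = inhibition above a set limit, placed 3 SD over the median of all compounds, cut at about 26% in these data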
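assay system = DeaD-strain S. cerevisiae | buffer or medium = restrictive glucose medium | reagent = 1.5 mM nicotinamide | compound = 10 µM single point, 0.25% DMSO | incubation = 48 h compound exposure at 30 °C, humidified | signal = OD615 measurement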
PostGolgi ctrl = growth of the yeast control strain, post-Golgi counter-screen; efflux-deficient yeast background strain, growth absorbance A615, 16 h; inhibition, % at 10 µM; actives 5% (n = 98,000); AID 738
PostGolgi yeast = growth inhibition of a yeast mutant, post-Golgi transport screen; inhibition, % at 10 µM; actives 0.9% (n = 98,000); post-Golgi transport phenotypic cell assay;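 note: yeast cells grown in 1536-well plates; yeast grown about 18 h at 30C before absorbance read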
A number is an active result; 0 = inactive; - = not tested or not shown. Cut-off read from the data, not from the text of the source, unless noted: active = inhibition above about 30%; inactive = the rest.

SMILES | BB579 growth dn | Yeast lifespan up | PostGolgi ctrl | PostGolgi yeast
COc1cc(/C=C/[N+](=O)[O-])ccc1O | 0 | 34.5 | - | -
O=C(Nc1ccc(F)cc1F)c1cccnc1Oc1cccc(C(F)(F)F)c1 | 0 | 35.8 | 0 | 0
CCNc1nc(Cl)nc(NC(C)C)n1 | 0 | 0 | - | -
Cc1nn(C)c(C)c1P(=S)(c1c(C)nn(C)c1C)N(C)C | 0 | 0 | 40.4 | 0
O=C1/C(=C/c2ccc3c(c2)OCO3)N2CCC1CC2 | 0 | 0 | - | -
Cc1ccc(S(=O)(=O)N2CC3CC(C2)c2cccc(=O)n2C3)cc1 (configuration not stated) | 0 | 0 | 0 | 33.0
CN1CCN(C(=O)OC2c3nccnc3C(=O)N2c2ccc(Cl)cn2)CC1 (configuration not stated) | 0 | 0 | - | -
Cc1ccc(/C=C2/C(=O)NC(=O)N(CCc3ccc(F)cc3)C2=O)o1 | 0 | 32.4 | 0 | 0
Cn1cccc1/C=C1\C(=O)NC(=O)N(CCC2=CCCCC2)C1=O | 0 | 0 | - | -
Cc1cccc(N2CCN(CCc3ccccc3)CC2)c1C | 0 | 0 | 0 | 0
Cc1ccc(NC(=O)CN2C(=O)CN=C(c3ccccc3)c3cc(Cl)ccc32)cc1 | 0 | 0 | 45.9 | 0
O=C1CC(C(=O)N2CCC3(CC2)OCCO3)CN1CCc1ccccc1 (configuration not stated) | 0 | 0 | 31.6 | 0
Cc1ccc(N2CCN(CCc3ccccc3)CC2)cc1 | 0 | 0 | 43.1 | 0
CCCCn1c(O)c(C(C)=NCCc2ccccc2)c(=O)[nH]c1=O | 0 | 0 | 31.3 | 0
COCCCn1c(N)c(C(=O)NCCC(C)C)c2nc3ccccc3nc21 | 0 | 0 | 31.7 | 0
CC(=O)Nc1ccc(OC(=O)N(C)c2ccccc2)cc1 | 0 | 0 | 0 | 0
CN1CCC2(CC1)C(C#N)=C(N)NC(S)=C2C#N | 0 | 40.0 | - | -
Clc1ccc(COC(Cn2ccnc2)c2ccc(Cl)cc2Cl)c(Cl)c1 (configuration not stated) | 99.9 | 0 | - | -
Cc1nn(Cc2ccccc2Cl)c(C)c1C(=O)OCC(=O)N1CC(C)OC(C)C1 (configuration not stated) | 0 | 0 | - | -
CC(=NCC1CCCO1)c1c(O)n(Cc2ccccc2)c(=O)[nH]c1=O (configuration not stated) | 0 | 0 | 0 | 0
O=C(C1CC(=O)N(c2ccc(F)c(Cl)c2)C1)N1CCC2(CC1)OCCO2 (configuration not stated) | 0 | 0 | 0 | 0
Oc1c(Br)cc(Br)cc1Oc1ccc(Br)cc1Br | 83.3 | 0 | - | -
COc1ccccc1CCNC1C2CC3CC(C2)CC1C3 (configuration not stated) | 0 | 0 | - | -
ON1C2CCCCC2N(O)C1c1ccccc1 (configuration not stated) | 0 | 0 | 0 | 0
CC(=NC(C)c1ccccc1)c1c(O)[nH]c(=O)[nH]c1=O (configuration not stated) | 0 | 0 | 0 | 0
SMILES | BB579 growth dn | Yeast lifespan up | PostGolgi ctrl | PostGolgi yeast
CCOP(=O)(OCC)C(NC(=O)C(C)C)C(Cl)(Cl)Cl (configuration not stated) | 0 | 0 | 0 | 0
C=CCN1C(=O)/C(=C/c2cccs2)C(=O)NC1=S | 75.3 | 0 | - | -
O=C1C2CCCN2C(c2ccccc2)N1c1ccccn1 (configuration not stated) | 0 | 0 | 0 | 0
Fc1ccccc1CCNCc1cccc(Cl)c1Cl | 0 | 0 | 0 | 0
CCCC[n+]1cc(/N=C(\[O-])OC)on1 | 0 | 0 | 0 | 0
CCCCOP(=O)(OCCCC)/C(C#N)=C(/C)O | 0 | 0 | 0 | 0
CCn1nc(-c2cccs2)nc2c(=O)n(C)c(=O)nc1-2 | 99.6 | 0 | 99.7 | 104.6
Cc1ccc(Cn2nnnc2CN2CCC(n3nnc4cc(C(F)(F)F)ccc43)CC2)cc1 | 0 | 0 | 62.3 | 0
O=c1[nH]c(=S)n(CCC2=CCCCC2)c(O)c1C=NC1CCN(Cc2ccccc2)CC1 | 0 | 0 | 94.0 | 37.4
O=C1/C(=C\c2ccc([N+](=O)[O-])cc2)N2CCC1CC2 | 0 | 35.4 | - | -
Nc1cc(Cl)c2nonc2c1[N+](=O)[O-] | 0 | 37.1 | - | -
COCCCN1CCN(c2nnc3n2-c2sc(Br)cc2C(c2ccccc2Cl)=NC3)CC1 | 0 | 50.4 | 0 | 0
O=C1NC(=O)N(CCC2=CCCCC2)C(=O)/C1=C\c1cccs1 | 0 | 62.5 | - | -
OC(COCc1ccc(Cl)cc1)CN1CC=C(c2ccccc2)CC1 (configuration not stated) | 0 | 0 | 0 | 63.3
COc1ccccc1N1CCN(Cc2ccccc2F)CC1 | 0 | 0 | 0 | 36.2
Cc1nn(Cc2ccccc2)c(C)c1C(=O)NC1CCCc2ccccc21 (configuration not stated) | 0 | 0 | - | -
OC(Cn1c2ccccc2c2ccccc21)C[n+]1cccc2ccccc21 (configuration not stated) | 0 | 0 | 0 | 0
O=C1C2CCCN2C(c2ccc(Cl)cc2)N1c1ccccn1 (configuration not stated) | 0 | 0 | 0 | 0
CCCCn1c(O)c(C(CC)=NC(C)c2ccccc2)c(=O)[nH]c1=O (configuration not stated) | 0 | 0 | 52.0 | 0
C=CCn1c(O)c(C(CC)=NC(C)c2ccccc2)c(=O)[nH]c1=O (configuration not stated) | 0 | 0 | 39.7 | 0
CC(C)OP(=O)(OC(C)C)C(O)c1ccccc1F (configuration not stated) | 0 | 0 | - | -
FC(F)(F)c1ccc2c(c1)nnn2C1CCN(Cc2nnnn2Cc2ccccc2)CC1 | 0 | 0 | 0 | 0
CC1CN(O)C2CCc3nonc3C12O (configuration not stated) | 0 | 0 | 0 | 0
Cc1cc(N2C(=O)C3CCCN3C2c2sccc2C)no1 (configuration not stated) | 0 | 0 | 0 | 35.8
O=c1c2ccccc2nc(-c2cccs2)n1-c1ccccc1 | 0 | 0 | 0 | 0
SMILES | BB579 growth dn | Yeast lifespan up | PostGolgi ctrl | PostGolgi yeast
Cc1ccc(N(C)C(=O)Oc2ccc(C(=O)c3ccc(Cl)cc3)cc2)cc1 | 0 | 82.4 | 0 | 0
CCOC(=O)C(O)(c1ccc(N(CC)S(=O)(=O)c2ccccc2)cc1)C(F)(F)F (configuration not stated) | 0 | 0 | 38.5 | 0
Cc1ccc(-c2nc3ccccc3c(=O)n2-c2ccncc2)cc1 | 0 | 0 | - | -
CN(C)C=C1C(=O)N(C2CCCCC2)C(=O)N(C2CCCCC2)C1=O | 0 | 39.2 | 0 | 0
O=c1c2ccccc2nc(-c2ccc(-c3ccccc3)cc2)n1-c1ccncc1 | 0 | 0 | 85.9 | 100.5
C=CCn1c(O)c(C(CC)=NC2CC2)c(=O)[nH]c1=O | 0 | 0 | 0 | 0
N#CCC(=O)NN1Cc2ccccc2C1=N | 0 | 0 | - | -
Nc1ccc(S(=O)(=O)N2CC3CC(C2)c2cccc(=O)n2C3)cc1 (configuration not stated) | 0 | 0 | 0 | 0
O=c1[nH]c(=O)n(C2CCCCCC2)c(O)c1C=NC1CCN(Cc2ccccc2)CC1 | 0 | 0 | 0 | 0
CCOCCN1CCN(c2nnc3n2-c2ccc(Cl)cc2C(c2ccccc2Cl)=NC3)CC1 | 0 | 0 | 0 | 0
N[C@@H](Cc1c[nH]c2ccccc12)c1nnc(SCc2ccc(Cl)cc2)o1 | 0 | 0 | 0 | 46.8
CCCNC(=O)c1c(N)n(CC2CCCO2)c2nc3ccccc3nc12 (configuration not stated) | 0 | 0 | 32.5 | 0
